Results as given in ChEMBL document CHEMBL5058577, “EUbOPEN Chemogenomics Library 2 (Multiplex)” (2022).

Test system: U2OS
Experiment: Multiplex assay against U2OS
Assay type: toxicity, cell-based
Details: human
Method in brief: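 Hoechst33342, BioTracker Green Microtubule Cytoskeleton Dye, MitoTracker Red and Annexin V Alexa Fluor 680 were added to live cells at seeding, and imaging on a CQ1 microscope at 37°C and 5% CO2 followed compound addition. Gating by CellPathfinder machine learning separated cells into Hoechst high-intensity objects or normal cells, then normal cells into healthy, pyknosed or fragmented nuclei, then pyknosed cells into mitotic or apoptotic. Per cents of healthy-nucleus cells are reported for the tubulin, mitochondrial-mass and membrane-permeability phenotypes.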

[1] = 12 h, 1 µM, compound concentration 1 uM, replicate 1
[2] = 12 h, 1 µM, compound concentration 1 uM, replicate 2
[3] = 12 h, 10 µM, compound concentration 10 uM, replicate 1
[4] = 12 h, 10 µM, compound concentration 10 uM, replicate 2
[5] = 24 h, 1 µM, compound concentration 1 uM, replicate 1
[6] = 24 h, 1 µM, compound concentration 1 uM, replicate 2
[7] = 24 h, 10 µM, compound concentration 10 uM, replicate 1
[8] = 24 h, 10 µM, compound concentration 10 uM, replicate 2
[9] = 48 h, 1 µM, compound concentration 1 uM, replicate 1
[10] = 48 h, 1 µM, compound concentration 1 uM, replicate 2
[11] = 48 h, 10 µM, compound concentration 10 uM, replicate 1
[12] = 48 h, 10 µM, compound concentration 10 uM, replicate 2

CCCCC(=O)N(Cc1ccc(-c2ccccc2-c2nnn[nH]2)cc1)[C@H](C(=O)O)C(C)C
Population Apoptotic (%) [1]: 85%
Population Fragmented Nuclei (%) [1]: 28%
Population Healthy Nuclei (%) [1]: 63%
Population Hoechst High Intensity Objects (%) [1]: 1%
Population Membrane Permeable-Phenotype (%) [1]: 8%
Population Mitochondria Different-Phenotype (%) [1]: 3%
Population Mitotic Cells (%) [1]: 14%
Population Normal (%) [1]: 98%
Population Pyknosed Nuclei (%) [1]: 8%
Population Tubulin-Different-Phenotype (%) [1]: 4%
Total Cell Count [1]: 259
Population Apoptotic (%) [2]: 100%
Population Fragmented Nuclei (%) [2]: 15%
Population Healthy Nuclei (%) [2]: 79%
Population Hoechst High Intensity Objects (%) [2]: 3%
Population Membrane Permeable-Phenotype (%) [2]: 9%
Population Mitochondria Different-Phenotype (%) [2]: 5%
Population Mitotic Cells (%) [2]: 0%
Population Normal (%) [2]: 96%
Population Pyknosed Nuclei (%) [2]: 4%
Population Tubulin-Different-Phenotype (%) [2]: 2%
Total Cell Count [2]: 130
Population Apoptotic (%) [3]: 75%
Population Fragmented Nuclei (%) [3]: 35%
Population Healthy Nuclei (%) [3]: 55%
Population Hoechst High Intensity Objects (%) [3]: 1%
Population Membrane Permeable-Phenotype (%) [3]: 3%
Population Mitochondria Different-Phenotype (%) [3]: 2%
Population Mitotic Cells (%) [3]: 25%
Population Normal (%) [3]: 98%
Population Pyknosed Nuclei (%) [3]: 9%
Population Tubulin-Different-Phenotype (%) [3]: 2%
Total Cell Count [3]: 218
Population Fragmented Nuclei (%) [4]: 24%
Population Healthy Nuclei (%) [4]: 71%
Population Hoechst High Intensity Objects (%) [4]: 0%
Population Membrane Permeable-Phenotype (%) [4]: 1%
Population Normal (%) [4]: 99%
Population Pyknosed Nuclei (%) [4]: 3%
Population Tubulin-Different-Phenotype (%) [4]: 0%
Total Cell Count [4]: 108
Population Apoptotic (%) [5]: 86%
Population Fragmented Nuclei (%) [5]: 23%
Population Healthy Nuclei (%) [5]: 68%
Population Hoechst High Intensity Objects (%) [5]: 2%
Population Membrane Permeable-Phenotype (%) [5]: 5%
Population Mitochondria Different-Phenotype (%) [5]: 3%
Population Mitotic Cells (%) [5]: 13%
Population Normal (%) [5]: 97%
Population Pyknosed Nuclei (%) [5]: 7%
Population Tubulin-Different-Phenotype (%) [5]: 2%
Total Cell Count [5]: 289
Population Apoptotic (%) [6]: 83%
Population Fragmented Nuclei (%) [6]: 10%
Population Healthy Nuclei (%) [6]: 77%
Population Hoechst High Intensity Objects (%) [6]: 6%
Population Membrane Permeable-Phenotype (%) [6]: 9%
Population Mitochondria Different-Phenotype (%) [6]: 6%
Population Mitotic Cells (%) [6]: 16%
Population Normal (%) [6]: 93%
Population Pyknosed Nuclei (%) [6]: 12%
Population Tubulin-Different-Phenotype (%) [6]: 7%
Total Cell Count [6]: 158
Population Apoptotic (%) [7]: 82%
Population Fragmented Nuclei (%) [7]: 31%
Population Healthy Nuclei (%) [7]: 59%
Population Hoechst High Intensity Objects (%) [7]: 2%
Population Membrane Permeable-Phenotype (%) [7]: 3%
Population Mitochondria Different-Phenotype (%) [7]: 2%
Population Mitotic Cells (%) [7]: 17%
Population Normal (%) [7]: 97%
Population Pyknosed Nuclei (%) [7]: 8%
Population Tubulin-Different-Phenotype (%) [7]: 2%
Total Cell Count [7]: 272
Population Apoptotic (%) [8]: 84%
Population Fragmented Nuclei (%) [8]: 22%
Population Healthy Nuclei (%) [8]: 67%
Population Hoechst High Intensity Objects (%) [8]: 0%
Population Membrane Permeable-Phenotype (%) [8]: 4%
Population Mitochondria Different-Phenotype (%) [8]: 8%
Population Mitotic Cells (%) [8]: 15%
Population Normal (%) [8]: 100%
Population Pyknosed Nuclei (%) [8]: 9%
Population Tubulin-Different-Phenotype (%) [8]: 6%
Total Cell Count [8]: 135
Population Apoptotic (%) [9]: 86%
Population Fragmented Nuclei (%) [9]: 17%
Population Healthy Nuclei (%) [9]: 75%
Population Hoechst High Intensity Objects (%) [9]: 2%
Population Membrane Permeable-Phenotype (%) [9]: 5%
Population Mitochondria Different-Phenotype (%) [9]: 3%
Population Mitotic Cells (%) [9]: 13%
Population Normal (%) [9]: 97%
Population Pyknosed Nuclei (%) [9]: 7%
Population Tubulin-Different-Phenotype (%) [9]: 2%
Total Cell Count [9]: 397
Population Apoptotic (%) [10]: 85%
Population Fragmented Nuclei (%) [10]: 20%
Population Healthy Nuclei (%) [10]: 68%
Population Hoechst High Intensity Objects (%) [10]: 3%
Population Membrane Permeable-Phenotype (%) [10]: 7%
Population Mitotic Cells (%) [10]: 15%
Population Normal (%) [10]: 96%
Population Pyknosed Nuclei (%) [10]: 10%
Population Tubulin-Different-Phenotype (%) [10]: 3%
Total Cell Count [10]: 201
Population Apoptotic (%) [11]: 83%
Population Fragmented Nuclei (%) [11]: 22%
Population Healthy Nuclei (%) [11]: 70%
Population Hoechst High Intensity Objects (%) [11]: 1%
Population Membrane Permeable-Phenotype (%) [11]: 6%
Population Mitochondria Different-Phenotype (%) [11]: 2%
Population Mitotic Cells (%) [11]: 16%
Population Normal (%) [11]: 98%
Population Pyknosed Nuclei (%) [11]: 7%
Population Tubulin-Different-Phenotype (%) [11]: 2%
Total Cell Count [11]: 347
Population Apoptotic (%) [12]: 87%
Population Fragmented Nuclei (%) [12]: 21%
Population Healthy Nuclei (%) [12]: 60%
Population Hoechst High Intensity Objects (%) [12]: 4%
Population Membrane Permeable-Phenotype (%) [12]: 4%
Population Mitochondria Different-Phenotype (%) [12]: 3%
Population Mitotic Cells (%) [12]: 12%
Population Normal (%) [12]: 95%
Population Pyknosed Nuclei (%) [12]: 17%
Population Tubulin-Different-Phenotype (%) [12]: 6%
Total Cell Count [12]: 188
